# Assay results as given in ChEMBL document CHEMBL5346932, “Structure-activity relationships of actively FhuE transported rifabutin derivatives with potent activity against Acinetobacter baumannii” (Eur J Med Chem, 2023).
# Activity calls are given as the source filed them. The rule behind the calls is not given here.
# Tests used:
# Format in all cases: functional
# Acinetobacter baumannii [1] = experiment: Antibacterial activity against Acinetobacter baumannii HUMC1 cultured in RPMI 1640 medium supplemented with 10% FCS assessed as bacterial growth inhibition incubated for 20 hrs by CLSI based microbroth dilution method
# In short: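 CLSI broth microdilution in RPMI 1640 + 10% FCS in place of CAMHB. Compounds in 2-fold dilution series; inoculum 5×10^5 CFU/mL. Plates held static at 35 °C for 20 h. MIC read visually as the lowest concentration with no visible growth. […] is the reciprocal of this MIC.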
# Staphylococcus aureus = experiment: Antibacterial activity against Staphylococcus aureus USA300 UAMS-1625 assessed as bacterial growth inhibition incubated for 20 hrs by CLSI based microbroth dilution method
# In short: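 CLSI broth microdilution in CAMHB against S. aureus USA300 UAMS-1625. Compounds in 2-fold dilution series; inoculum 5×10^5 CFU/mL. Incubated without shaking at 35 °C for 20 h. MIC read visually as the lowest concentration preventing visible growth. Fold changes are relative to the rifabutin MIC.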
# Acinetobacter baumannii [2] = experiment: Antibacterial activity against Acinetobacter baumannii HUMC1 harboring FhuE deletion mutant assessed as bacterial growth inhibition incubated for 20 hrs by CLSI based microbroth dilution method
# In short: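 Microbroth dilution per CLSI in RPMI 1640 + 10% FCS (in place of CAMHB). Compounds as 2-fold serial dilutions; inoculum 5×10^5 CFU/mL of previously described HUMC1-derived mutant strains. Incubated static at 35 °C for 20 h. MIC read visually as lowest concentration preventing visible growth.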
# [3] = Acinetobacter baumannii, HUMC1, 20 h, read-out: MIC
Compound,MIC (Acinetobacter baumannii [1]; [3]),further results
CO[C@H]1/C=C/O[C@@]2(C)Oc3c(C)c(O)c4c(c3C2=O)C2=NC3(CC[N+](C)(C)CC3)NC2=C(NC(=O)/C(C)=C\C=C\[C@H](C)[C@H](O)[C@@H](C)[C@@H](O)[C@@H](C)[C@H](OC(C)=O)[C@@H]1C)C4=O.[I-],8 µg/mL,–
CCCN1CCC2(CC1)N=C1C(=C3NC(=O)/C(C)=C\C=C\[C@H](C)[C@H](O)[C@@H](C)[C@@H](O)[C@@H](C)[C@H](OC(C)=O)[C@H](C)[C@@H](OC)/C=C/O[C@@]4(C)Oc5c(C)c(O)c(c1c5C4=O)C3=O)N2,0.004 µg/mL,Activity (Staphylococcus aureus): Active; MIC (Acinetobacter baumannii [2]): 0.5 µg/mL
CCOC(=O)N1CCC2(CC1)N=C1C(=C3NC(=O)/C(C)=C\C=C\[C@H](C)[C@H](O)[C@@H](C)[C@@H](O)[C@@H](C)[C@H](OC(C)=O)[C@H](C)[C@@H](OC)/C=C/O[C@@]4(C)Oc5c(C)c(O)c(c1c5C4=O)C3=O)N2,8 µg/mL,–
CO[C@H]1/C=C/O[C@@]2(C)Oc3c(C)c(O)c4c(c3C2=O)C2=NC3(CCN(C5CC5)CC3)NC2=C(NC(=O)/C(C)=C\C=C\[C@H](C)[C@H](O)[C@@H](C)[C@@H](O)[C@@H](C)[C@H](OC(C)=O)[C@@H]1C)C4=O (stereo in doubt; form 2),–,MIC (Acinetobacter baumannii [1]; 20 h): 0.001 µg/mL
CO[C@H]1/C=C/O[C@@]2(C)Oc3c(C)c(O)c4c(c3C2=O)C2=NC3(CCN(C(C)=O)CC3)NC2=C(NC(=O)/C(C)=C\C=C\[C@H](C)[C@H](O)[C@@H](C)[C@@H](O)[C@@H](C)[C@H](OC(C)=O)[C@@H]1C)C4=O,4 µg/mL,–
CO[C@H]1/C=C/O[C@@]2(C)Oc3c(C)c(O)c4c(c3C2=O)C2=NC3(CCN(C5CCCC5)CC3)NC2=C(NC(=O)/C(C)=C\C=C\[C@H](C)[C@H](O)[C@@H](C)[C@@H](O)[C@@H](C)[C@H](OC(C)=O)[C@@H]1C)C4=O (stereo in doubt; form 2),–,MIC (Acinetobacter baumannii [1]; 20 h): 0.004 µg/mL
COC(=O)CN1CCC2(CC1)N=C1C(=C3NC(=O)/C(C)=C\C=C\[C@H](C)[C@H](O)[C@@H](C)[C@@H](O)[C@@H](C)[C@H](OC(C)=O)[C@H](C)[C@@H](OC)/C=C/O[C@@]4(C)Oc5c(C)c(O)c(c1c5C4=O)C3=O)N2,–,"MIC (Acinetobacter baumannii [1]; Acinetobacter baumannii, HUMC1, read-out: MIC): 0.5 µg/mL; MIC (Acinetobacter baumannii [2]): 0.5 µg/mL"
COC(=O)[C@@H](C)N1CCC2(CC1)N=C1C(=C3NC(=O)/C(C)=C\C=C\[C@H](C)[C@H](O)[C@@H](C)[C@@H](O)[C@@H](C)[C@H](OC(C)=O)[C@H](C)[C@@H](OC)/C=C/O[C@@]4(C)Oc5c(C)c(O)c(c1c5C4=O)C3=O)N2,0.125 µg/mL,MIC (Acinetobacter baumannii [2]): 0.5 µg/mL
CO[C@H]1/C=C/O[C@@]2(C)Oc3c(C)c(O)c4c(c3C2=O)C2=NC3(CCN(CC5CC5)CC3)NC2=C(NC(=O)/C(C)=C\C=C\[C@H](C)[C@H](O)[C@@H](C)[C@@H](O)[C@@H](C)[C@H](OC(C)=O)[C@@H]1C)C4=O,0.001 µg/mL,Activity (Staphylococcus aureus): Active; MIC (Acinetobacter baumannii [2]): 0.5 µg/mL
CO[C@H]1/C=C/O[C@@]2(C)Oc3c(C)c(O)c4c(c3C2=O)C2=NC3(CCN(CC5CCCCC5)CC3)NC2=C(NC(=O)/C(C)=C\C=C\[C@H](C)[C@H](O)[C@@H](C)[C@@H](O)[C@@H](C)[C@H](OC(C)=O)[C@@H]1C)C4=O (stereo in doubt; form 2),–,MIC (Acinetobacter baumannii [1]; 20 h): 0.03 µg/mL
CO[C@H]1/C=C/O[C@@]2(C)Oc3c(C)c(O)c4c(c3C2=O)C2=NC3(CCN(CC5CCCCC5)CC3)NC2=C(NC(=O)/C(C)=C\C=C\[C@H](C)[C@H](O)[C@@H](C)[C@@H](O)[C@@H](C)[C@H](OC(C)=O)[C@@H]1C)C4=O (stereo in doubt; form 1) [listing 1 of 2 here],–,Activity (Staphylococcus aureus): Active
CO[C@H]1/C=C/O[C@@]2(C)Oc3c(C)c(O)c4c(c3C2=O)C2=NC3(CCN(CCN5CCOCC5)CC3)NC2=C(NC(=O)/C(C)=C\C=C\[C@H](C)[C@H](O)[C@@H](C)[C@@H](O)[C@@H](C)[C@H](OC(C)=O)[C@@H]1C)C4=O,1 µg/mL,–
CO[C@H]1/C=C/O[C@@]2(C)Oc3c(C)c(O)c4c(c3C2=O)C2=NC3(CCCCC3)NC2=C(NC(=O)/C(C)=C\C=C\[C@H](C)[C@H](O)[C@@H](C)[C@@H](O)[C@@H](C)[C@H](OC(C)=O)[C@@H]1C)C4=O,0.125 µg/mL,MIC (Acinetobacter baumannii [2]): 0.5 µg/mL
CO[C@H]1/C=C/O[C@@]2(C)Oc3c(C)c(O)c4c(c3C2=O)C2=NC3(CCOCC3)NC2=C(NC(=O)/C(C)=C\C=C\[C@H](C)[C@H](O)[C@@H](C)[C@@H](O)[C@@H](C)[C@H](OC(C)=O)[C@@H]1C)C4=O,2 µg/mL,–

# The next lines start with results.
MIC (Acinetobacter baumannii [1]; [3]),Compound,further results
0.004 µg/mL,CCCCN1CCC2(CC1)N=C1C(=C3NC(=O)/C(C)=C\C=C\[C@H](C)[C@H](O)[C@@H](C)[C@@H](O)[C@@H](C)[C@H](OC(C)=O)[C@H](C)[C@@H](OC)/C=C/O[C@@]4(C)Oc5c(C)c(O)c(c1c5C4=O)C3=O)N2,Activity (Staphylococcus aureus): Active
0.008 µg/mL,C#CCN1CCC2(CC1)N=C1C(=C3NC(=O)/C(C)=C\C=C\[C@H](C)[C@H](O)[C@@H](C)[C@@H](O)[C@@H](C)[C@H](OC(C)=O)[C@H](C)[C@@H](OC)/C=C/O[C@@]4(C)Oc5c(C)c(O)c(c1c5C4=O)C3=O)N2,–
0.016 µg/mL,CO[C@H]1/C=C/O[C@@]2(C)Oc3c(C)c(O)c4c(c3C2=O)C2=NC3(CCN([C@H]5CCCO5)CC3)NC2=C(NC(=O)/C(C)=C\C=C\[C@H](C)[C@H](O)[C@@H](C)[C@@H](O)[C@@H](C)[C@H](OC(C)=O)[C@@H]1C)C4=O,–
0.125 µg/mL,CO[C@H]1/C=C/O[C@@]2(C)Oc3c(C)c(O)c4c(c3C2=O)C2=NC3(CCN(C5CCCCC5C)CC3)NC2=C(NC(=O)/C(C)=C\C=C\[C@H](C)[C@H](O)[C@@H](C)[C@@H](O)[C@@H](C)[C@H](OC(C)=O)[C@@H]1C)C4=O (some centres not stated),–
0.03 µg/mL,CO[C@H]1/C=C/O[C@@]2(C)Oc3c(C)c(O)c4c(c3C2=O)C2=NC3(CCN(C(C)(C)CC(C)(C)C)CC3)NC2=C(NC(=O)/C(C)=C\C=C\[C@H](C)[C@H](O)[C@@H](C)[C@@H](O)[C@@H](C)[C@H](OC(C)=O)[C@@H]1C)C4=O,–
0.5 µg/mL,CO[C@H]1/C=C/O[C@@]2(C)Oc3c(C)c(O)c4c(c3C2=O)C(=N)C(N)=C(NC(=O)/C(C)=C\C=C\[C@H](C)[C@H](O)[C@@H](C)[C@@H](O)[C@@H](C)[C@H](OC(C)=O)[C@@H]1C)C4=O,–
0.25 µg/mL,CO[C@H]1/C=C/O[C@@]2(C)Oc3c(C)c(O)c4c(c3C2=O)C2=NC3(CCN(C5CCN(C)CC5)CC3)NC2=C(NC(=O)/C(C)=C\C=C\[C@H](C)[C@H](O)[C@@H](C)[C@@H](O)[C@@H](C)[C@H](OC(C)=O)[C@@H]1C)C4=O,–
0.008 µg/mL,CO[C@H]1/C=C/O[C@@]2(C)Oc3c(C)c(O)c4c(c3C2=O)C2=NC3(CCN(C5CCOCC5)CC3)NC2=C(NC(=O)/C(C)=C\C=C\[C@H](C)[C@H](O)[C@@H](C)[C@@H](O)[C@@H](C)[C@H](OC(C)=O)[C@@H]1C)C4=O,–
0.5 µg/mL,CO[C@H]1/C=C/O[C@@]2(C)Oc3c(C)c(O)c4c(c3C2=O)C2=NC3(CCN(CC(=O)N(C)C)CC3)NC2=C(NC(=O)/C(C)=C\C=C\[C@H](C)[C@H](O)[C@@H](C)[C@@H](O)[C@@H](C)[C@H](OC(C)=O)[C@@H]1C)C4=O,–
0.5 µg/mL,COC(=O)CCCN1CCC2(CC1)N=C1C(=C3NC(=O)/C(C)=C\C=C\[C@H](C)[C@H](O)[C@@H](C)[C@@H](O)[C@@H](C)[C@H](OC(C)=O)[C@H](C)[C@@H](OC)/C=C/O[C@@]4(C)Oc5c(C)c(O)c(c1c5C4=O)C3=O)N2,–
0.125 µg/mL,CO[C@H]1/C=C/O[C@@]2(C)Oc3c(C)c(O)c4c(c3C2=O)C2=NC3(CCN(Cc5ccccc5)CC3)NC2=C(NC(=O)/C(C)=C\C=C\[C@H](C)[C@H](O)[C@@H](C)[C@@H](O)[C@@H](C)[C@H](OC(C)=O)[C@@H]1C)C4=O,Activity (Staphylococcus aureus): Active
0.125 µg/mL,CO[C@H]1/C=C/O[C@@]2(C)Oc3c(C)c(O)c4c(c3C2=O)C2=NC3(CCN(C[C@H]5CCCO5)CC3)NC2=C(NC(=O)/C(C)=C\C=C\[C@H](C)[C@H](O)[C@@H](C)[C@@H](O)[C@@H](C)[C@H](OC(C)=O)[C@@H]1C)C4=O,–
0.06 µg/mL,CO[C@H]1/C=C/O[C@@]2(C)Oc3c(C)c(O)c4c(c3C2=O)C2=NC3(CCN(CC5CCCCC5)CC3)NC2=C(NC(=O)/C(C)=C\C=C\[C@H](C)[C@H](O)[C@@H](C)[C@@H](O)[C@@H](C)[C@H](OC(C)=O)[C@@H]1C)C4=O (stereo in doubt; form 1) [listing 2 of 2 here],–
0.25 µg/mL,CO[C@H]1/C=C/O[C@@]2(C)Oc3c(C)c(O)c4c(c3C2=O)C2=NC3(CCN(CC#N)CC3)NC2=C(NC(=O)/C(C)=C\C=C\[C@H](C)[C@H](O)[C@@H](C)[C@@H](O)[C@@H](C)[C@H](OC(C)=O)[C@@H]1C)C4=O,–
0.004 µg/mL,C#CCCN1CCC2(CC1)N=C1C(=C3NC(=O)/C(C)=C\C=C\[C@H](C)[C@H](O)[C@@H](C)[C@@H](O)[C@@H](C)[C@H](OC(C)=O)[C@H](C)[C@@H](OC)/C=C/O[C@@]4(C)Oc5c(C)c(O)c(c1c5C4=O)C3=O)N2,–
0.016 µg/mL,COCCN1CCC2(CC1)N=C1C(=C3NC(=O)/C(C)=C\C=C\[C@H](C)[C@H](O)[C@@H](C)[C@@H](O)[C@@H](C)[C@H](OC(C)=O)[C@H](C)[C@@H](OC)/C=C/O[C@@]4(C)Oc5c(C)c(O)c(c1c5C4=O)C3=O)N2,–
0.5 µg/mL,CO[C@H]1/C=C/O[C@@]2(C)Oc3c(C)c(O)c4c(c3C2=O)C2=NC3(CCN(CCc5ccccc5)CC3)NC2=C(NC(=O)/C(C)=C\C=C\[C@H](C)[C@H](O)[C@@H](C)[C@@H](O)[C@@H](C)[C@H](OC(C)=O)[C@@H]1C)C4=O,Activity (Staphylococcus aureus): Active
0.03 µg/mL,CO[C@H]1/C=C/O[C@@]2(C)Oc3c(C)c(O)c4c(c3C2=O)C2=NC3(CCN(C5CCCC(C)C5)CC3)NC2=C(NC(=O)/C(C)=C\C=C\[C@H](C)[C@H](O)[C@@H](C)[C@@H](O)[C@@H](C)[C@H](OC(C)=O)[C@@H]1C)C4=O (some centres not stated),–
